# Hits are enriched below; roughly 4% of the tested compounds scored in any of these assays.
# Yeast life ext: compounds extending yeast replicative lifespan, primary screen, S. cerevisiae, OD615. actives 0.68% (n = 130,000). inhibition of the nicotinamide effect, % at 10 µM. S. cerevisiae growth with nicotinamide; deaD strain in restrictive glucose medium;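 active = inhibition above a set limit, placed 3 SD over the median of all compounds, cut at about 26% in these data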;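 note: 0% = nicotinamide-treated wells and 100% = cells grown without nicotinamide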
#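 System: DeaD-strain S. cerevisiae / Buffer or medium: CSMM-D, restrictive glucose (dextrose) synthetic minimal medium / Probe or stimulus: nicotinamide, 1.5 mM, co-present with compound / Compound: one concentration, 10 µM, DMSO 0.25% / Incubation: 48 h compound exposure at 30 °C, humidified / Technique: optical density (absorbance) at 615 nm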
# Insulin prom inh: inhibitors of insulin promoter-driven GFP, primary screen, imaging, TRM-6 cells, eGFP reporter, cell count; reporter expression induced with tamoxifen; inhibition, % at 2 µM; actives 0.9% (n = 130,000);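 active = inhibition above the mean plus 3 SD, with well images judged a real hit on visual review, cut at about 60% in these data, passing the limit was not always enough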
# Measles CPE: compounds protecting cells from measles virus cytopathic effect, primary screen, measles RdRp inhibitor project, single point, MLSMR library, absorbance. Measles virus-infected cells, CPE protection. protection (pct of control), % at 4 µM. actives 1.5% (n = 140,000). AID 841, 2007; in the data active = protection mostly above about 24%, no sharp cut-off; inactive = mostly below about 26%
# Yeast growth inh: growth inhibitors of yeast BB579 in restrictive medium, primary screen, yeast lifespan-shortening project, S. cerevisiae. OD615, 48 h. inhibition, % at 10 µM. actives 0.51% (n = 140,000). AID 804, 2007;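 active = inhibition above a set limit, 3 SD over the mean compound inhibition, cut at about 44% in these data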
#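 Test system: Saccharomyces cerevisiae DeaD strain BB579, replicative lifespan model yeast | Buffer or medium: Restrictive CSMM-D medium | Doses: One dose, 10 µM compound with 0.25% DMSO | Incubation: 48 h exposure, 30 °C | Detection: Culture absorbance at 615 nm | Control set: Amphotericin B at 10 µg/mL as positive control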
# Mdm2 ligase inh: MDM2-luciferase reporter signal enhancers, primary screen, MDM2 E3 ligase inhibitor project, cell-based, luminescence, 1536-well; actives 0.11% (n = 210,000); AID 1230, 2008; signal enhancement, % at 5 µM; cell-based MDM2 ubiquitination luciferase reporter, 2 h; 0 = plate control, 100 = twice control, blank-subtracted;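 active = signal enhancement of 30% or more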;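 note: luminescence tracks abundance of the self-degrading MDM2-luciferase fusion protein; higher signal means inhibition of MDM2 E3 ligase activity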
# Target sequence (Q00987 whole entry, looked up, the tested form may be a part): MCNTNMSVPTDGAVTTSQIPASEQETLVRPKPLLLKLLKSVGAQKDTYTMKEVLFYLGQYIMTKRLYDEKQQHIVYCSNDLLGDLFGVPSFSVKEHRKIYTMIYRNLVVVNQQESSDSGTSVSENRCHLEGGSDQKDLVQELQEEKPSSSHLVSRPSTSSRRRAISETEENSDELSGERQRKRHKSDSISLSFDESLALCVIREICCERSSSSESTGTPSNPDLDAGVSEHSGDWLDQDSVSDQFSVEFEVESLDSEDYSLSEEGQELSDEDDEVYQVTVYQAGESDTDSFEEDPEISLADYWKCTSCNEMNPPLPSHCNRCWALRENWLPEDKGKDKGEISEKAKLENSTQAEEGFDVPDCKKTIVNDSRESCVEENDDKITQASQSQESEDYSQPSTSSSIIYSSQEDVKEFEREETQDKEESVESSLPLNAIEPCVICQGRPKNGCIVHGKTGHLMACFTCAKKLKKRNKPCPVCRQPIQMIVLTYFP
#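 Timing – 2 h compound exposure at 37 °C · Assay system – mammalian cells stably expressing self-ubiquitinating, self-degrading MDM2 E3–luciferase fusion · Amount – 2000 cells seeded into each well · Measure – % luminescence enhancement versus blank-corrected plate control mean · Measured by – SteadyLite luminescence, 15 min reagent step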
# RAM network inh: inhibitors of the yeast RAM network, primary screen, dse1pr::URA3 reporter, 5-FOA selection; inhibition, % at 50 µM; actives 1.8% (n = 190,000); AID 868, 2007; S. cerevisiae dse1pr::URA3 reporter, 5-FOA growth OD615, 2 d; analog-sensitive cbk1-as2 kinase mutant strain;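 active = inhibition above a set limit, 3 SD over mean compound inhibition, cut at about 8.4% in these data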;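 note: 0% = DMSO-only wells with no growth and 100% = 10 µM 1-NA-PP1 full growth; inhibition rescues growth on 5-FOA so higher OD means more RAM inhibition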
# * = called active by the depositor; i = inactive; / = no result shown.
SMILES,Yeast life ext,Insulin prom inh,Measles CPE,Yeast growth inh,Mdm2 ligase inh,RAM network inh
CCCCCn1nc(-c2ccccc2)c2nc3ccccc3nc21,-17.0,20.0,8.6,-50.2,-6.2,6.6
CC(C)(C)N/N=C/c1c(O)n(-c2ccc(Cl)cn2)c(=O)c2ccccc12,18.3,-10.0,14.4,-34.4,11.5,8.5*
CCOC(=O)N1CCC(N2C(=O)c3ccccc3C2Nc2ccc(C)cc2)CC1 (stereo not given),-11.0,/,36.2*,-11.9,-12.0,-0.1
CCC(=O)OCCNc1cc(Sc2nc3ccccc3s2)c2nonc2c1[N+](=O)[O-],32.3*,-4.2,4.7,-30.1,-20.7,2.7
Cc1cc2nc[nH]c2cc1[N+](=O)[O-],/,41.2,/,/,-1.4,0.9
CC(NC(=O)OC(C)(C)C)C(=O)N1CCCC1C(=O)NC(Cc1ccccc1)C(N)=O (stereo not given),-3.6,6.2,30.9,-6.3,-14.6,1.6
CCCCn1c(=O)c(C(=O)OCC)c(O)c2ccccc21,32.4,/,9.7,-5.1,-0.9,-1.6
Cc1ccc(-c2nnc(SCC(=O)Nc3cccc(C(=O)N4CCOCC4)c3)n2C)cc1,2.7,11.5,7.3,13.9,6.7,0.4
O=[N+]([O-])c1cccc(-c2nc(NCc3ccccc3)c3ccccc3n2)c1,2.7,-322.2,5.2,-23.3,1.3,8.7*
O=[N+]([O-])c1cc(C(F)(F)F)ccc1N1CCN(S(=O)(=O)c2ccc3c(c2)CCCC3)CC1,1.0,0.0,4.8,-5.7,-2.2,3.6
Cc1ccc(Cn2c(C)cc3c(c2=O)C(c2cccs2)C(C#N)=C(N)O3)cc1 (stereo not given),-4.4,-14.3,4.6,-42.0,-4.3,8.7*
CCc1nnc(NS(=O)(=O)c2ccc(NC(=O)c3ccccc3)cc2)s1,/,/,/,/,-10.7,/
CCOc1cc(/C=C(/C#N)c2nc3ccccc3[nH]2)ccc1OCc1ccc(C(=O)O)o1,-3.2,/,15.9,-49.2,-21.1,9.1*
Cc1ccccc1NC(=O)Cc1nc(CCl)cs1,-4.2,42.9,41.8*,-10.6,13.8,0.8
Cc1cc2ccccn2c1C(=O)c1ccc([N+](=O)[O-])o1,/,-63.6,/,/,-8.0,1.4
Cc1cc(NC(=O)CSc2ccc(-c3nc4cc(C)c(C)cc4[nH]3)cn2)no1,-16.1,21.4,6.1,-44.1,-23.8,10.0*
CC[C@@]1(O)C(=O)OCc2c1cc1n(c2=O)Cc2cc3c(N)cccc3nc2-1,/,/,/,/,-47.3,/
N#Cc1c(N)n(CCOC(=O)c2cccc(Br)c2)c2nc3ccccc3nc12,-17.4,7.1,4.0,-60.8,-16.8,4.9
CCCCn1c(SCC(=O)N2CCCCC2)nc2cc(S(N)(=O)=O)ccc21,-7.6,/,2.1,-22.9,-8.4,5.2
COc1ccc(-n2c(Cc3cc(=O)[nH]c(=O)[nH]3)nnc2SCc2ccccc2)cc1,-6.1,/,16.4,6.0,-13.1,1.7
COCCn1nnnc1CN1CCSCC1,/,/,/,/,6.3,0.2
Cc1ccc(Nc2ccc(C(N)=O)cc2[N+](=O)[O-])cc1C,-2.6,31.2,8.0,-36.4,3.5,3.5
COc1ccc(Cc2nc(C(=O)Nc3ccc(Cl)cc3)cs2)cc1,-14.0,/,5.2,-64.2,-8.6,8.8*
COc1ccccc1/C=N\Nc1ccccc1[N+](=O)[O-],/,/,/,/,-16.3,/
Cc1nnc(SC(C)C(=O)Nc2ccc(S(=O)(=O)N3CCCCCC3)cc2)s1 (stereo not given),-20.9,/,5.2,-50.5,-4.8,9.2*
SMILES,Yeast life ext,Insulin prom inh,Measles CPE,Yeast growth inh,Mdm2 ligase inh,RAM network inh
CCCSc1cc(NCCOC(C)=O)c([N+](=O)[O-])c2nonc12,1.1,5.4,9.8,-1.6,-13.5,3.5
O=C(CCC(=O)OCC(=O)c1ccc(Cl)cc1)NC1CCCCC1,-20.8,-27.8,63.8*,1.7,1.1,0.5
N#CCSc1nnc(COc2ccc3ccccc3c2)o1,-13.4,38.5,46.1*,-37.6,-7.5,0.8
O=C(Nc1cccc2cccnc12)C1CCCC1,-2.2,53.3,28.6*,-14.0,-3.0,0.0
COc1ccc(Cl)cc1N(C(=O)Nc1cccc(Cl)c1)C1=NCC(C)S1 (stereo not given),-0.9,-50.0,2.9,-23.8,/,-0.1
COC(=O)c1cc(Br)c(=O)n(Cc2ccc3c(c2)OCO3)c1,-6.0,/,4.8,-22.4,0.1,-1.7
CCOC(=O)C(NCCOC)(NC(C)=O)C(F)(F)F (stereo not given),/,/,/,/,-19.1,/
CC1(C)CC(=O)C2=C(C1)OC1=C(C(=O)CC(C)(C)C1)C2c1ccc(O)cc1O,41.6*,42.9,1.0,4.9,-2.0,1.7
O=C(NCc1ccco1)c1cc2ccccc2c(=O)o1,-4.8,78.6*,12.0,14.4,-9.7,0.5
CCOc1cc(/C=C(/C#N)c2ccc(F)cc2)ccc1OCc1ccc(C(=O)O)o1,-10.2,-226.1,18.5,-22.8,14.0,5.8
N#Cc1ccccc1Sc1ccccc1C(=O)OCC(N)=O,/,/,/,/,-10.2,5.2
COc1ccc(OC)c(NC(=O)COC(=O)CSc2ccc(Cl)cc2)c1,-8.2,40.0,18.2*,-17.3,4.5,-0.4
O=C(N=c1ccn(-c2nc3ccccc3nc2NS(=O)(=O)c2ccccc2)cc1)c1cccs1,5.5,-4.0,3.1,-46.5,6.6,8.5*
CCCCCCNS(=O)(=O)c1ccc(NC(=O)C2CCCO2)cc1 (stereo not given),4.6,0.0,22.4,-56.6,1.8,3.0
O=[N+]([O-])c1ccc(/C=N/N=C/c2ccc([N+](=O)[O-])o2)o1,/,i,/,/,77.4*,-0.3
O=C(Cn1cnc2c(oc3ccccc32)c1=O)NCc1ccccc1,-0.5,/,10.5,8.2,-20.2,3.0
CC1=CC(C)(C)Nc2ccc(OC(=O)CN3C(=O)c4cccc5cccc(c45)C3=O)cc21,-12.6,/,45.3*,-48.2,-7.3,1.2
NS(=O)(=O)c1ccc(CNC(=O)/C=C/c2cccc([N+](=O)[O-])c2)cc1,/,/,/,/,-6.7,/
COc1ccc(-n2c(C)c(C(C)=O)c3cc(OCC(N)=O)ccc32)cc1,/,/,/,/,0.4,8.8*
Cc1cccc(-c2nc(CS(=O)CC(=O)NC3CCCC3)c(C)o2)c1 (stereo not given),-10.1,/,8.6,-24.9,0.1,1.6
COc1cc2c(cc1OC)C1(Nc3c-2c(C)nn3-c2ccccc2)C(=O)Nc2ccccc21 (stereo not given),2.0,-16.7,4.2,-59.6,-16.0,9.3*
COc1cccc(OC)c1C(=O)NN1CCCCC1,-4.3,17.9,35.3*,-47.2,2.4,0.8
COc1cc2c(cc1NC(=O)c1cccc(F)c1)CCCC2,-6.0,0.0,9.1,-7.1,-13.6,3.1
